# Assays:
# Mus musculus [1] = test: Biodistribution in CD1 mouse adrenal at 200 to 300 kBq, iv measured at 5 mins by gamma counting analysis; assay type: ADME, organism-based, Adrenal gland; conditions: in vivo
# In short: (§1)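 Female CD-1 mice, 200–300 kBq radiotracer given iv, n = 3 per time point. Animals anaesthetised for blood and urine sampling, then killed by cervical dislocation at 5, 15, 30 or 60 min p.i. Organs removed, weighed and gamma-counted; uptake expressed as % injected dose per g wet tissue.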
# Heart [2] = test: Biodistribution in CD1 mouse heart at 200 to 300 kBq, iv measured at 60 mins by gamma counting analysis; assay type: ADME, organism-based; conditions: in vivo, 1 h; in short: as §1
# Stomach [3] = test: Biodistribution in CD1 mouse stomach at 200 to 300 kBq, iv measured at 30 mins by gamma counting analysis; assay type: ADME, organism-based; conditions: in vivo, 0.5 h
# In short: (§2)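 Female CD-1 mice received 200–300 kBq [18F]radiotracer intravenously. Blood and urine were sampled under anaesthesia, then mice were killed by cervical dislocation at 5, 15, 30 or 60 min p.i. (n = 3; control at 60 min n = 7). Organs were removed and weighed, activity was gamma-counted, and uptake was expressed as % injected dose per g wet tissue.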
# Heart [4] = test: Biodistribution in CD1 mouse heart at 200 to 300 kBq, iv measured at 30 mins by gamma counting analysis; assay type: ADME, organism-based; conditions: in vivo, 0.5 h; in short: as §1
# Kidney [5] = test: Biodistribution in CD1 mouse kidney at 200 to 300 kBq, iv measured at 60 mins by gamma counting analysis in presence of SSR180711; assay type: ADME, organism-based; conditions: in vivo, 1 h
# In short: (§3)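 Blocking study in female CD-1 mice, n = 7 per blocker, with a matching control group. SSR180711 or NS6740 given at 10 mg kg⁻¹ ip in 0.9% saline 10 min before iv radiotracer (200–300 kBq). Organs taken at 60 min p.i., weighed and gamma-counted; uptake as % ID per g wet weight. Compared with control by two-tailed independent Student's t test.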
# Mus musculus [6] = test: Biodistribution in CD1 mouse thymus at 200 to 300 kBq, iv measured at 5 mins by gamma counting analysis; assay type: ADME, organism-based; conditions: in vivo
# In short: (§4)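 Female CD-1 mice given 200–300 kBq tracer intravenously. Animals anaesthetised for blood and urine sampling, then killed by cervical dislocation at 5, 15, 30 or 60 min (n = 3 per time; n = 7 at 60 min). Organs removed and weighed, activity gamma-counted, expressed as % injected dose per g wet weight. Blocking arm: 10 mg/kg i.p. in 0.9% saline, 10 min before tracer; two-tailed unpaired t test versus control.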
# Mus musculus [7] = test: Biodistribution in CD1 mouse small intestine at 200 to 300 kBq, iv measured at 30 mins by gamma counting analysis; assay type: ADME, organism-based; conditions: in vivo, 0.5 h; in short: as §2
# Lung [8] = test: Biodistribution in CD1 mouse lung at 200 to 300 kBq, iv measured at 5 mins by gamma counting analysis; assay type: ADME, organism-based; conditions: in vivo; in short: as §2
# Zone of skin = test: Biodistribution in CD1 mouse skin at 200 to 300 kBq, iv measured at 60 mins by gamma counting analysis in presence of SSR180711; assay type: ADME, organism-based; conditions: in vivo, 1 h
# In short: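 Blocking design in female CD-1 mice, n = 7 per group. The blocker was given at 10 mg kg^-1 i.p. in 0.9% saline 10 min before i.v. 200–300 kBq [18F]radiotracer. Mice were killed at 60 min p.i. and organs weighed and gamma-counted as % ID per g wet weight. Blocked groups were compared with controls by two-tailed independent Student's t test.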
# Blood = test: Biodistribution in CD1 mouse blood at 200 to 300 kBq, iv measured at 5 mins by gamma counting analysis; assay type: ADME, organism-based; conditions: in vivo; in short: as §1
# Spleen [9] = test: Biodistribution in CD1 mouse spleen at 200 to 300 kBq, iv measured at 30 mins by gamma counting analysis; assay type: ADME, organism-based; conditions: in vivo, 0.5 h; in short: as §2
# Pancreas [10] = test: Biodistribution in CD1 mouse pancreas at 200 to 300 kBq, iv measured at 60 mins by gamma counting analysis; assay type: ADME, organism-based; conditions: in vivo, 1 h; in short: as §2
# Femur [11] = test: Biodistribution in CD1 mouse femur at 200 to 300 kBq, iv measured at 15 mins by gamma counting analysis; assay type: ADME, organism-based; conditions: in vivo, 0.25 h; in short: as §1
# Heart [12] = test: Biodistribution in CD1 mouse heart at 200 to 300 kBq, iv measured at 15 mins by gamma counting analysis; assay type: ADME, organism-based; conditions: in vivo, 0.25 h; in short: as §1
# Mus musculus [13] = test: Biodistribution in CD1 mouse small intestine at 200 to 300 kBq, iv measured at 15 mins by gamma counting analysis; assay type: ADME, organism-based; conditions: in vivo, 0.25 h; in short: as §2
# [14] = Biodistribution in CD1 mouse urine at 200 to 300 kBq, iv measured at 60 mins by gamma counting analysis; assay type: ADME, organism-based; conditions: in vivo, 1 h; in short: as §4
# Lung [15] = test: Biodistribution in CD1 mouse lung at 200 to 300 kBq, iv measured at 15 mins by gamma counting analysis; assay type: ADME, organism-based; conditions: in vivo, 0.25 h; in short: as §2
# Spleen [16] = test: Biodistribution in CD1 mouse spleen at 200 to 300 kBq, iv measured at 5 mins by gamma counting analysis; assay type: ADME, organism-based; conditions: in vivo; in short: as §2
# Liver = test: Biodistribution in CD1 mouse liver at 200 to 300 kBq, iv measured at 5 mins by gamma counting analysis; assay type: ADME, organism-based; conditions: in vivo; in short: as §2
# Muscle tissue = test: Biodistribution in CD1 mouse muscle at 200 to 300 kBq, iv measured at 60 mins by gamma counting analysis; assay type: ADME, organism-based; conditions: in vivo, 1 h; in short: as §2
# Brain = test: Biodistribution in CD1 mouse brain at 200 to 300 kBq, iv measured at 5 mins by gamma counting analysis; assay type: ADME, organism-based; conditions: in vivo; in short: as §1
# Mus musculus [17] = test: Biodistribution in CD1 mouse large intestine at 200 to 300 kBq, iv measured at 5 mins by gamma counting analysis; assay type: ADME, organism-based; conditions: in vivo; in short: as §1
# Kidney [18] = test: Biodistribution in CD1 mouse kidney at 200 to 300 kBq, iv measured at 15 mins by gamma counting analysis; assay type: ADME, organism-based; conditions: in vivo, 0.25 h; in short: as §1
# Mus musculus [19] = test: Biodistribution in CD1 mouse thymus at 200 to 300 kBq, iv measured at 30 mins by gamma counting analysis; assay type: ADME, organism-based; conditions: in vivo, 0.5 h; in short: as §2
# Mus musculus [20] = test: Biodistribution in CD1 mouse adrenal at 200 to 300 kBq, iv measured at 60 mins by gamma counting analysis in presence of SSR180711; assay type: ADME, organism-based, Adrenal gland; conditions: in vivo, 1 h; in short: as §3
# Stomach [21] = test: Biodistribution in CD1 mouse stomach at 200 to 300 kBq, iv measured at 5 mins by gamma counting analysis; assay type: ADME, organism-based; conditions: in vivo; in short: as §2
# Femur [22] = test: Biodistribution in CD1 mouse femur at 200 to 300 kBq, iv measured at 5 mins by gamma counting analysis; assay type: ADME, organism-based; conditions: in vivo; in short: as §1
# Urinary bladder = test: Biodistribution in CD1 mouse bladder at 200 to 300 kBq, iv measured at 60 mins by gamma counting analysis in presence of SSR180711; assay type: ADME, organism-based; conditions: in vivo, 1 h; in short: as §3
# Heart [23] = test: Biodistribution in CD1 mouse heart at 200 to 300 kBq, iv measured at 60 mins by gamma counting analysis in presence of SSR180711; assay type: ADME, organism-based; conditions: in vivo, 1 h; in short: as §3
# Pancreas [24] = test: Biodistribution in CD1 mouse pancreas at 200 to 300 kBq, iv measured at 30 mins by gamma counting analysis; assay type: ADME, organism-based; conditions: in vivo, 0.5 h; in short: as §2
# Lung [25] = test: Biodistribution in CD1 mouse lung at 200 to 300 kBq, iv measured at 30 mins by gamma counting analysis; assay type: ADME, organism-based; conditions: in vivo, 0.5 h; in short: as §2
# Mus musculus [26] = test: Biodistribution in CD1 mouse large intestine at 200 to 300 kBq, iv measured at 15 mins by gamma counting analysis; assay type: ADME, organism-based; conditions: in vivo, 0.25 h; in short: as §1
# Mus musculus [27] = test: Biodistribution in CD1 mouse adrenal at 200 to 300 kBq, iv measured at 60 mins by gamma counting analysis; assay type: ADME, organism-based, Adrenal gland; conditions: in vivo, 1 h; in short: as §1
structure (smiles),measurement,setting,value
O=C(Oc1ccc(Br)cc1)N1CCN2CCC1CC2 [SSR180711],Drug uptake,Mus musculus [1],5.78 % ID/g
same,Drug uptake,Heart [2],1.84 % ID/g
same,Drug uptake,Stomach [3],7.29 % ID/g
same,Drug uptake,Heart [4],2.41 % ID/g
same,Drug uptake,Kidney [5],10.5 % ID/g
same,Drug uptake,Mus musculus [6],1.95 % ID/g
same,Drug uptake,Mus musculus [7],11 % ID/g
same,Drug uptake,Lung [8],8.48 % ID/g
same,Drug uptake,Zone of skin,2.04 % ID/g
same,Drug uptake,Blood,1.6 % ID/g
same,Drug uptake,Spleen [9],7.5 % ID/g
same,Drug uptake,Pancreas [10],3.12 % ID/g
same,Drug uptake,Femur [11],2.15 % ID/g
same,Drug uptake,Heart [12],2.96 % ID/g
same,Drug uptake,Mus musculus [13],6.72 % ID/g
same,Drug uptake,[14],152 % ID/g
same,Drug uptake,Lung [15],10.8 % ID/g
same,Drug uptake,Spleen [16],4.22 % ID/g
same,Drug uptake,Liver,6.29 % ID/g
same,Drug uptake,Muscle tissue,1 % ID/g
same,Drug uptake,Brain,0.16 % ID/g
same,Drug uptake,Mus musculus [17],1.36 % ID/g
same,Drug uptake,Kidney [18],10.6 % ID/g
same,Drug uptake,Mus musculus [19],2.6 % ID/g
same,Drug uptake,Mus musculus [20],3.65 % ID/g
same,Drug uptake,Stomach [21],3.92 % ID/g
same,Drug uptake,Femur [22],1.45 % ID/g
same,Drug uptake,Urinary bladder,1.47 % ID/g
same,Drug uptake,Heart [23],1.81 % ID/g
same,Drug uptake,Pancreas [24],4.2 % ID/g
same,Drug uptake,Lung [25],6.78 % ID/g
same,Drug uptake,Mus musculus [26],2.65 % ID/g
same,Drug uptake,Mus musculus [27],3.01 % ID/g
